# Measured values taken from ChEMBL document CHEMBL5518184, “Structural basis for specific inhibition of salicylate synthase from Mycobacterium abscessus” (Eur J Med Chem, 2024).
# Key:
# [1] = Inhibition of Mycobacterium abscessus ATCC 19977 salicylate synthase expressed in Escherichia coli BL21 (DE3) cells using chorismic acid as substrate by fluorimetric assay; design: species or system Mycobacteroides abscessus
# Summary of the method: (§1)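 Purified enzyme (IMAC plus gel filtration) at 1–2 μM in 50 mM Hepes pH 7.5, 5 mM MgCl₂, 37 °C, with 50 μM chorismic acid; fluorimetric read-out at Ex 305 / Em 420 nm. IC50 measured over 0.1–200 μM inhibitor for compounds leaving under 30 % residual activity at 100 μM, fitted as A[I] = A[0]·(1 − [I]/([I]+IC50)).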
# [2] = system: Mycobacteroides abscessus; assay: Inhibition of Mycobacterium abscessus ATCC 19977 salicylate synthase expressed in Escherichia coli BL21 (DE3) cells using chorismic acid as substrate assessed as residual activity at 100 uM by fluorimetric assay relative to control
# Summary of the method: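 Enzyme purified by IMAC and gel filtration, used at 1–2 μM in 50 mM Hepes pH 7.5 with 5 mM MgCl₂ at 37 °C. Reaction started with 50 μM chorismic acid; fluorescence read at Ex 305 / Em 420 nm. Compound tested at a fixed 100 μM; percent residual activity recorded.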
# [3] = system: Mycobacterium tuberculosis; assay: Inhibition of Mycobacterium tuberculosis salicylate synthase expressed in Escherichia coli BL21 cells using chorismic acid as substrate assessed as residual activity at 100 uM by fluorimetric assay relative to control
# Summary of the method: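 Recombinant His-purified enzyme (IMAC plus gel filtration), 1–2 μM, in 50 mM Hepes pH 7.5, 5 mM MgCl₂ at 37 °C. Reaction started with chorismic acid at a subsaturating 50 μM. Compound tested at a fixed 100 μM. Fluorescence monitored at Ex 305 nm / Em 420 nm, and activity expressed as % residual activity.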
# [4] = Inhibition of Mycobacterium tuberculosis salicylate synthase expressed in Escherichia coli BL21 cells using chorismic acid as substrate by fluorimetric assay
# Summary of the method: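 Purified recombinant enzyme, 1–2 μM, in 50 mM Hepes pH 7.5, 5 mM MgCl₂ at 37 °C, with 50 μM chorismic acid. Fluorescence read at Ex 305 nm / Em 420 nm. Run only for compounds with residual activity below 30 % at 100 μM. Activity measured across 0.1–200 μM inhibitor and IC50 fitted as A[I] = A[0]·(1 − [I]/([I]+IC50)).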
# [5] = Inhibition of Mycobacterium abscessus ATCC 19977 salicylate synthase expressed in Escherichia coli BL21 (DE3) cells by fluorimetric assay; design: species or system Mycobacteroides abscessus; summary of the method: as §1
# [6] = Inhibition of Mycobacterium abscessus ATCC 19977 salicylate synthase expressed in Escherichia coli BL21 (DE3) cells using chorismic acid as substrate in presence of BSA by fluorimetric assay; design: species or system Mycobacteroides abscessus
# Summary of the method: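 IC50 determined in the standard fluorimetric chorismate assay (1–2 μM enzyme, 50 mM Hepes pH 7.5, 5 mM MgCl₂, 37 °C, 50 μM chorismic acid, Ex 305 / Em 420 nm) with 0.1 mg/mL BSA added.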
# [7] = Inhibition of Mycobacterium abscessus ATCC 19977 salicylate synthase expressed in Escherichia coli BL21 (DE3) cells using chorismic acid as substrate in presence of Triton X-100 by fluorimetric assay; design: species or system Mycobacteroides abscessus
# Summary of the method: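 IC50 determined in the standard fluorimetric chorismate assay (1–2 μM enzyme, 50 mM Hepes pH 7.5, 5 mM MgCl₂, 37 °C, 50 μM chorismic acid) with 0.01 % (v/v) Triton X-100 added as detergent.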
# [8] = Inhibition of Mycobacterium abscessus ATCC 19977 salicylate synthase expressed in Escherichia coli BL21 (DE3) cells using chorismic acid as substrate in presence of DTT by fluorimetric assay; design: species or system Mycobacteroides abscessus
# Summary of the method: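 IC50 determined in the standard fluorimetric chorismate assay (1–2 μM enzyme, 50 mM Hepes pH 7.5, 5 mM MgCl₂, 37 °C, 50 μM chorismic acid) with 100 μM DTT added to rule out cysteine reactivity.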
# [9] = Cytotoxicity against human fibroblast assessed as viable cells at 10 uM incubated for 96 hrs by MTS assay relative to control; type: toxicity, cell-based; conditions: human fibroblasts, read-out: Activity
# Summary of the method: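 Juvenile human foreskin fibroblasts grown in DMEM with 10 % FBS, 1 % L-glutamine and penicillin/streptomycin; 1 × 10⁴ cells/well, treated after 24 h at 0.5, 1, 5 and 10 μM. After 96 h, viability read by MTS at 490 nm and expressed as percent of untreated cells; three independent experiments.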
Structure (SMILES),IC50 [1],Activity [2],Activity [3],IC50 [4],also measured
N#Cc1cccc(-c2ccc(C(=O)O)o2)c1,12.1 µM,3.2%,3.1%,6.3 µM,
O=C(O)c1ccc(-c2cccc(Cl)c2)o1,,88.3%,102%,,
NC(=O)c1cccc(-c2ccc(C(=O)O)o2)c1,42.9 µM,25.8%,20.9%,31.4 µM,
Nc1cccc(-c2ccc(C(=O)O)o2)c1,,48.3%,65.8%,,
Cc1cccc(-c2ccc(C(=O)O)o2)c1,,54.7%,104%,,
CS(=O)(=O)c1cccc(-c2ccc(C(=O)O)o2)c1,3.6 µM,5.4%,25.8%,34.9 µM,
NS(=O)(=O)c1ccc(-c2ccc(C(=O)O)o2)cc1,19.3 µM,16%,,,
O=C(O)c1cccc(-c2ccc(C(=O)O)o2)c1,,33.3%,27.2%,35.2 µM,
O=C(O)c1ccc(-c2cccc(C(F)(F)F)c2)o1,,35%,42%,,
CNC(=O)c1cccc(-c2ccc(C(=O)O)o2)c1,,53.3%,84%,,
O=C(O)c1ccc(-c2cccc(O)c2)o1,,65%,70.4%,,
O=C(O)c1ccc(-c2ccc(C(F)(F)F)cc2C(F)(F)F)o1,,,,,IC50 [5]: ~5 µM
COC(=O)c1ccc(-c2cccc(S(N)(=O)=O)c2)o1,,55.3%,,,
NS(=O)(=O)c1ccccc1-c1ccc(C(=O)O)o1,,97.1%,,,
NS(=O)(=O)c1cccc(-c2ccc(C(=O)O)o2)c1,2.6 µM,0.6%,28.6%,39.7 µM,"IC50 [6]: 2.8 µM; IC50 [7]: 2.8 µM; IC50 [8]: 3.3 µM; viability at 96 h, 10 µM [9]: 99.5%"
NS(=O)(=O)c1cccc(-c2cccc(C(=O)O)c2)c1,,89.4%,,,
